{
  "source": "ChEMBL document CHEMBL5038663",
  "about": "“Probing the Requirements for Dual Angiotensin-Converting Enzyme C-Domain Selective/Neprilysin Inhibition” (J Med Chem, 2022)",
  "key": {"Homo sapiens": {"species_on_record": "Homo sapiens", "assay": "Selectivity ratio of Ki for human ACE N-domain expressed in CHO cells to Ki for human ACE C-domain expressed in CHO cells", "assay_type": "cell-based", "summary_of_the_method": "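Ki for each ACE domain from IC50 by Cheng-Prusoff for competitive inhibition, Ki = IC50/(1 + [S]/Km). […] Ratio taken as N-domain Ki over C-domain Ki.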"}, "[1]": {"biological_target": "T1, Angiotensin-converting enzyme (Homo sapiens, UniProt P12821)", "T1 sequence (P12821 whole entry)": "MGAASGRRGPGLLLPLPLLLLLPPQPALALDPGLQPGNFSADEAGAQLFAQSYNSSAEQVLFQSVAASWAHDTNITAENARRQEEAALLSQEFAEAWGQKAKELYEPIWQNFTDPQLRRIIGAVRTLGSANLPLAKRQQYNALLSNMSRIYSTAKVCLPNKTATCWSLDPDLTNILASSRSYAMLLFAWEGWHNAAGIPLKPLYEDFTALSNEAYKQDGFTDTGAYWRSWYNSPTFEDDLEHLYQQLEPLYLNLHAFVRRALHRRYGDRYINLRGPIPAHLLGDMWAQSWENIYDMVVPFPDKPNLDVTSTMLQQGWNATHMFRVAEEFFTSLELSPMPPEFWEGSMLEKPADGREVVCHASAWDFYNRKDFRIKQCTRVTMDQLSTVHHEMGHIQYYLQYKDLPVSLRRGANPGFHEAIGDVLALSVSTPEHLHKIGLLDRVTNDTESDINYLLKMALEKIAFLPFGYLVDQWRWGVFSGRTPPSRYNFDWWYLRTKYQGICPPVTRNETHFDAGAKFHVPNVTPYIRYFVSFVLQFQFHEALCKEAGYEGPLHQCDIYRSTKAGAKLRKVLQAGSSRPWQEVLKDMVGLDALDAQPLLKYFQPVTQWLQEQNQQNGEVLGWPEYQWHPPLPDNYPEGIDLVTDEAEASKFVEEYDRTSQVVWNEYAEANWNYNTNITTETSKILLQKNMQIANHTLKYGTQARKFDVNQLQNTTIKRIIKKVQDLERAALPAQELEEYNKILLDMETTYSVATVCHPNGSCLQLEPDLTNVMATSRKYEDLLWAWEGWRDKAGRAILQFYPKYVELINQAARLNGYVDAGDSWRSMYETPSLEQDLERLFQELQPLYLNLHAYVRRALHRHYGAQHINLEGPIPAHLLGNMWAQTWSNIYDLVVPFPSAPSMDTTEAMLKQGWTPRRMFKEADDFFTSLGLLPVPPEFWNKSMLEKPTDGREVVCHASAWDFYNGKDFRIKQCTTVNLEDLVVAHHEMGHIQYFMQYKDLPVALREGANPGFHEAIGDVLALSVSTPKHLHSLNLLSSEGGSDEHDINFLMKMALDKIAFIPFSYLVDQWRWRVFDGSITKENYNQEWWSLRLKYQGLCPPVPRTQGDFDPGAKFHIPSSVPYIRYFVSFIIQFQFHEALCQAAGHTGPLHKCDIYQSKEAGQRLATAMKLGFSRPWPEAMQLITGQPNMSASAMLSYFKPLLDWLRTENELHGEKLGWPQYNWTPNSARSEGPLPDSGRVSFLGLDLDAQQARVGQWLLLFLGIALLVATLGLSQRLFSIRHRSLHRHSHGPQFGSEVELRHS", "assay": "Inhibition of recombinant human ACE C-domain expressed in CHO cells using Cbz-Phe-His-Leu as substrate preincubated for 15 mins followed by substrate addition and measured after 10 mins by fluorescence spectrophotometric analysis", "summary_of_the_method": "(§1)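 Fully glycosylated single-domain human ACE (C-domain D629, N-domain Δ36NJ) from CHO cells. Two-fold inhibitor dilution in 100 mM potassium phosphate pH 8.3, 300 mM NaCl, 10 μM ZnCl₂. Preincubation 15 min at 22 °C. 10 min at 37 °C, stopped with NaOH/o-phthalaldehyde, then HCl. Triplicates, n ≥ 2 independent experiments.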"}, "Neprilysin": {"biological_target": "Neprilysin (Homo sapiens, UniProt P08473)", "sequence (P08473 whole entry, the tested form may be a part)": "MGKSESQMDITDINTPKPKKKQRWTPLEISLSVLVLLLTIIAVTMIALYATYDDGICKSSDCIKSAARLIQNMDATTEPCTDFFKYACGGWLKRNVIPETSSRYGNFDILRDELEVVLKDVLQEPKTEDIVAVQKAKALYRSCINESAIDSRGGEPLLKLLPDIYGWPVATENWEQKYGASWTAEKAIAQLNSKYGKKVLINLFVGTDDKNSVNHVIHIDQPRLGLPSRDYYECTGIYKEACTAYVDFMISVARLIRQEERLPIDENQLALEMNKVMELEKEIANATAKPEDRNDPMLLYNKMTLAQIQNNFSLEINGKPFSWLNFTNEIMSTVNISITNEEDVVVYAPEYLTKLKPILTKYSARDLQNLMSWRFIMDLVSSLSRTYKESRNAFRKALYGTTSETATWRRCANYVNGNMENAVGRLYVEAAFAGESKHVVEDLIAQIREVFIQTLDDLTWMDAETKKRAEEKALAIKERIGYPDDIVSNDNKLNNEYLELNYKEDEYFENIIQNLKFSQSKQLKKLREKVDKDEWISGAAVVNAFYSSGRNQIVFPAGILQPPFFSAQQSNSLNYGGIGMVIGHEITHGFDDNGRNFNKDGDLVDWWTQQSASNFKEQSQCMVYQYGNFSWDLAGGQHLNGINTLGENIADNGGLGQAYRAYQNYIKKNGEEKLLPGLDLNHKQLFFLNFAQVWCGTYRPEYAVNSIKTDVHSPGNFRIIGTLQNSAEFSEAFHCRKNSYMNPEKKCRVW", "assay": "Inhibition of hGH-8His-NEP expressed in CHO cells preincubated for 15 mins followed by […] peptide substrate addition by fluorescence spectrophotometric analysis", "assay_type": "cell-based", "summary_of_the_method": "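Secreted glycosylated human NEP ectodomain (hGH-8His fusion) from CHO cells, purified by cobalt affinity. Two-fold inhibitor serial dilution in 50 mM Tris pH 8.3, 0.05% Brij-35, 300 mM NaCl, 10 μM ZnCl₂. Enzyme and inhibitor preincubated 15 min at 22 °C. […] Continuous fluorescence at ex 320/em 405 nm. Triplicates, n ≥ 2 independent experiments.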"}, "[2]": {"biological_target": "T1, Angiotensin-converting enzyme", "assay": "Inhibition of recombinant human ACE N-domain expressed in CHO cells using Cbz-Phe-His-Leu as substrate preincubated for 15 mins followed by substrate addition and measured after 10 mins by fluorescence spectrophotometric analysis", "summary_of_the_method": "as §1"}},
  "data": [
    {"molecule": "Cc1ccc([C@H]2CC[C@@H](C(=O)O)N2C(=O)CN[C@@H](CCc2ccccc2)C(=O)O)cc1", "values": [
      {"measurement": "Ratio Ki", "setting": "Homo sapiens", "result": 8},
      {"measurement": "Ki", "setting": "[1]", "result": 0.44, "unit": "µM"},
      {"measurement": "Ki", "setting": "Neprilysin", "result": "> 50", "unit": "µM"},
      {"measurement": "Ki", "setting": "[2]", "result": 3.4, "unit": "µM"}
    ]},
    {"molecule": "CCCC[C@H](N[C@@H](CCc1ccccc1)C(=O)O)C(=O)N[C@@H](Cc1ccc(O)cc1)C(=O)O", "values": [
      {"measurement": "Ratio Ki", "setting": "Homo sapiens", "result": 3.5},
      {"measurement": "Ki", "setting": "[1]", "result": 0.035, "unit": "µM"},
      {"measurement": "Ki", "setting": "Neprilysin", "result": 0.6, "unit": "µM"},
      {"measurement": "Ki", "setting": "[2]", "result": 0.12, "unit": "µM"}
    ]},
    {"molecule": "NCCCC[C@H](N[C@@H](CCc1ccccc1)C(=O)O)C(=O)N[C@@H](Cc1c[nH]c2ccccc12)C(=O)O", "values": [
      {"measurement": "Ratio Ki", "setting": "Homo sapiens", "result": 189},
      {"measurement": "Ki", "setting": "[1]", "result": 0.009, "unit": "µM"},
      {"measurement": "Ki", "setting": "Neprilysin", "result": "> 150", "unit": "µM"},
      {"measurement": "Ki", "setting": "[2]", "result": 1.7, "unit": "µM"}
    ]},
    {"molecule": "CCCC[C@H](N[C@@H](CCc1ccccc1)C(=O)O)C(=O)N[C@@H](Cc1c[nH]c2ccccc12)C(=O)O", "values": [
      {"measurement": "Ratio Ki", "setting": "Homo sapiens", "result": 37},
      {"measurement": "Ki", "setting": "[1]", "result": 0.1, "unit": "µM"},
      {"measurement": "Ki", "setting": "Neprilysin", "result": 19, "unit": "µM"},
      {"measurement": "Ki", "setting": "[2]", "result": 3.79, "unit": "µM"}
    ]}
  ]
}
